Read-outs that look alike come from different tables or passages of the source.
What was measured:
[1] = clinical phase 1 trials; cited from earlier work
SARS-CoV-2 [2] = assay type: cell-based; settings: Vero E6 cells, 46 to 50 h
Vero E6 cells = experiment: Concentration-response cell viability assay, Vero E6 cells; assay type: cell-based, African green monkey; settings: noninfected
SARS-CoV-2 [3] = assay type: cell-based
[4] = Concentration-response cell viability assay, A549-hACE2 cells; assay type: cell-based, human; settings: human, noninfected
[5] = Concentration-response cell viability assay, Vero E6 cells; assay type: cell-based, African green monkey; settings: African green monkey, noninfected, CC50, Vero E6 cells
SARS-CoV-2 [6] = assay type: cell-based; settings: A549-hACE2
SARS-CoV-2 [7] = experiment: Short-term assay for interactions of PIs and remdesivir, Vero E6 cells; assay type: cell-based; settings: for residual infectivity: Vero E6, treatment condition 3; for interaction with remdesivir (method of Chou and Talalay, CompuSyn): Vero E6 and A549-hACE2 data sets
SARS-CoV-2 [8] = assay type: cell-based; settings: Vero E6
SARS-CoV-2 [9] = assay type: cell-based; remark: listed apart in the source
[10] = Concentration-response cell viability assay, Huh7.5 cells; assay type: cell-based, human; settings: human, noninfected
Method in brief: (§1)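 Huh7.5 hepatoma cells in DMEM/10% heat-inactivated FBS with penicillin/streptomycin, plated at 9,000 cells/well. The following day, noninfected cultures received test compound dilution series (DMSO-dissolved) or DMSO alone. Incubation was 70–74 h, then CellTiter 96 Aqueous One reagent for 1–3 h at 37°C, 5% CO₂, and absorbance at 492 nm. Each concentration had 2–4 replicate wells, normalised to the mean of 12 untreated control wells on each plate.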

A549-hACE2 cells = experiment: Concentration-response cell viability assay, A549-hACE2 cells; assay type: cell-based, human; settings: noninfected
Huh7.5 cells = experiment: Concentration-response cell viability assay, Huh7.5 cells; assay type: cell-based, human; settings: noninfected
Method in brief: as §1

SARS-CoV-2 [11] = settings: cited from earlier work
[12] = rats; single oral administration; cited from earlier work
[13] = Severe acute respiratory syndrome coronavirus 2
[14] = Severe acute respiratory syndrome coronavirus 2, Huh7.5
[15] = A549-hACE2 cells, […], 46 to 50 h

Compound: CCCCCOc1ccc(NC(=S)NC(=O)c2cccnc2)cc1C(F)(F)F [ACH-806]
- adverse finding that halted development [1]: reversible nephrotoxicity
- EC50 (SARS-CoV-2 [2]): 46 µM
- CC50 (Vero E6 cells): > 429 µM

Compound: CC(C)(C)[C@@H]1NC(=O)O[C@@H]2CCC[C@H]2OC/C=C/C(F)(F)c2nc3ccccc3nc2O[C@@H]2C[C@@H](C(=O)N[C@]3(C(=O)NS(=O)(=O)C4(C)CC4)C[C@H]3C(F)F)N(C2)C1=O [Glecaprevir, glecaprevir]
- EC50 (SARS-CoV-2 [3]; [13]): > 94 µM
- CC50 (Vero E6 cells): > 268 µM
- CC50 [4]: > 268 µM

Compound: C=C[C@@H]1C[C@]1(NC(=O)[C@@H]1C[C@@H](Oc2ncc(OC)c3ccc(Cl)cc23)CN1C(=O)[C@@H](NC(=O)OC(C)(C)C)C(C)(C)C)C(=O)NS(=O)(=O)C1CC1 [Asunaprevir, asunaprevir]
- CC50 [5]: 263 µM

Compound: CC(C)(C)NC(=O)N[C@H](C(=O)N1C[C@H]2[C@@H]([C@H]1C(=O)NC(CC1CCC1)C(=O)C(N)=O)C2(C)C)C(C)(C)C (stereo partly shown) [Boceprevir, boceprevir]
- effect on viral spread (viral RNA titers) (SARS-CoV-2 [6]; 1- to 5-fold EC50 boceprevir): minor impact
- effect on viral spread (viral RNA titers) (SARS-CoV-2 [6]; 1-fold EC50 PI singly): no to little effect
- effect on viral spread (viral RNA titers) (SARS-CoV-2 [6]; 8-fold EC50 boceprevir, observation period 13 days): viral suppression
- EC50 (SARS-CoV-2 [2]): 44 µM
- residual infectivity (SARS-CoV-2 [7]; 17.4 μM boceprevir singly): 79%
- interaction with remdesivir (method of Chou and Talalay, CompuSyn) (SARS-CoV-2 [7]): primarily antagonistic
- EC50 (SARS-CoV-2 [3]; [13]): 20 µM
- viral RNA titers in supernatant (SARS-CoV-2 [8]; 3-fold EC50 boceprevir): decreased to values around the lower limit of quantification
- viral suppression (immunostaining) (SARS-CoV-2 [8]; 3-fold EC50 boceprevir, […], follow-up 9 days): sustained viral suppression
- viral RNA titers in supernatant (SARS-CoV-2 [8]; 5-fold EC50 boceprevir): decreased to values around the lower limit of quantification
- viral suppression (immunostaining) (SARS-CoV-2 [8]; 5-fold EC50 boceprevir, […], follow-up 17 days): sustained viral suppression
- EC50 (SARS-CoV-2 [9]; [14]): 42 µM
- CC50 [5]: > 1210 µM
- CC50 [4]: > 1210 µM
- CC50 [10]: 701 µM

Compound: C=C[C@@H]1C[C@]1(NC(=O)[C@@H]1C[C@@H]2CN1C(=O)[C@H](C(C)(C)C)NC(=O)O[C@@H]1C[C@H]1CCCCCc1nc3ccc(OC)cc3nc1O2)C(=O)NS(=O)(=O)C1CC1.O [Grazoprevir, grazoprevir]
- effect on viral spread (viral RNA titers) (SARS-CoV-2 [6]; 1-fold EC50 PI singly): no to little effect
- EC50 (SARS-CoV-2 [2]): 42 µM
- interaction with remdesivir (method of Chou and Talalay, CompuSyn) (SARS-CoV-2 [7]): primarily synergistic
- EC50 (SARS-CoV-2 [3]; [15]): 26 µM
- infected culture cells (SARS-CoV-2 [8]; 1-fold EC50 PI, […]): 90%
- EC50 (SARS-CoV-2 [9]; Huh7.5 cells, […], 70 to 74 h): 20 µM
- CC50 (Vero E6 cells): 239 µM
- CC50 (A549-hACE2 cells): 125 µM
- CC50 (Huh7.5 cells): 133 µM

Compound: CCC(CC)COC(=O)[C@H](C)N[P@](=O)(OC[C@H]1O[C@@](C#N)(c2ccc3c(N)ncnn23)[C@H](O)[C@@H]1O)Oc1ccccc1 [Remdesivir, remdesivir]
- residual infectivity (SARS-CoV-2 [7]; 0.6 μM remdesivir singly): 83%
- residual infectivity (SARS-CoV-2 [7]; 1.7 μM remdesivir singly): 47%
- EC50 (SARS-CoV-2 [3]; [13]): 0.1 µM

Compound: voxilaprevir
- EC50 (SARS-CoV-2 [2]): > 27 µM
- EC50 (SARS-CoV-2 [3]; [15]): 10 µM
- EC50 (SARS-CoV-2 [11]; A549-hACE2 cell line): > 10 µM
- CC50 (Vero E6 cells): 72 µM
- CC50 (A549-hACE2 cells): 81 µM

Compound: CCCC[C@H](NC(=O)[C@@H]1[C@@H]2[C@H](CN1C(=O)[C@@H](NC(=O)NC1(CS(=O)(=O)C(C)(C)C)CCCCC1)C(C)(C)C)C2(C)C)C(=O)C(=O)NC1CC1 [Narlaprevir, narlaprevir]
- EC50 (SARS-CoV-2 [2]): 37 µM
- interaction with remdesivir (method of Chou and Talalay, CompuSyn) (SARS-CoV-2 [7]): primarily antagonistic
- CC50 [5]: 269 µM

Compound: COc1ccc2c(O[C@@H]3C[C@H]4C(=O)N[C@]5(C(=O)NS(=O)(=O)C6CC6)C[C@H]5/C=C\CCCCC[C@H](CC(=O)N5CCCC(F)(F)C5)C(=O)N4C3)cc(-c3nc(C(C)C)cs3)nc2c1C [Deldeprevir, deldeprevir]
- CC50 [5]: 56 µM

Compound: CCC[C@H](NC(=O)[C@@H]1[C@H]2CCC[C@H]2CN1C(=O)[C@@H](NC(=O)[C@@H](NC(=O)c1cnccn1)C1CCCCC1)C(C)(C)C)C(=O)C(=O)NC1CC1 [Telaprevir, telaprevir]
- CC50 [5]: > 432 µM

Compound: COc1ccc2c(O[C@@H]3C[C@H]4C(=O)N[C@]5(C(=O)NS(=O)(=O)C6CC6)C[C@H]5/C=C\CCCCN(C)C(=O)[C@@H]4C3)cc(-c3nc(C(C)C)cs3)nc2c1C [Simeprevir, simeprevir]
- concentration in the intestine relative to plasma [12]: up to 128 fold
- concentrations in other tissues relative to plasma [12]: roughly equal to plasma concentrations
- effect on viral spread (viral RNA titers) (SARS-CoV-2 [6]; 1-fold EC50 PI singly): no to little effect
- residual infectivity (SARS-CoV-2 [7]; 11.1 μM simeprevir singly): 100%
- EC50 (SARS-CoV-2 [3]; [13]): 9 µM
- EC50 (SARS-CoV-2 [11]; human lung cells): 1 µM
- EC50 (SARS-CoV-2 [9]; [14]): 14 µM
- CC50 [5]: 59 µM
- CC50 [4]: 56 µM
- CC50 [10]: 33 µM

Compound: Cc1cnc(C(=O)N[C@H]2CCCCC/C=C\[C@@H]3C[C@@]3(C(=O)NS(=O)(=O)C3CC3)NC(=O)[C@@H]3C[C@@H](Oc4nc5ccccc5c5ccccc45)CN3C2=O)cn1 [Paritaprevir, paritaprevir]
- interaction with remdesivir (method of Chou and Talalay, CompuSyn) (SARS-CoV-2 [7]): primarily synergistic
- CC50 (Vero E6 cells): 123 µM

Compound: CC[C@@H]1C[C@]1(NC(=O)[C@@H]1C[C@@H]2CN1C(=O)[C@H](C(C)(C)C)NC(=O)OCC(C)(C)CCCCc1cccc3c1CN(C3)C(=O)O2)C(=O)NS(=O)(=O)C1CC1 [Vaniprevir, vaniprevir]
- CC50 (Vero E6 cells): 171 µM

Compound: CC(C)(C)OC(=O)N[C@H]1CCCCC/C=C\[C@@H]2C[C@@]2(C(=O)NS(=O)(=O)C2CC2)NC(=O)[C@@H]2C[C@@H](OC(=O)N3Cc4cccc(F)c4C3)CN2C1=O [Danoprevir, danoprevir]
- CC50 (Vero E6 cells): > 243 µM

From PMC8370243 (Antimicrobial Agents and Chemotherapy, 2021)
